A short description of data set [1]: Selectivity index, ratio of IC50 for human NCM460 cells to IC50 for human HCT-116 cells. The note with it: NCM460 cells and HCT-116 cells, read-out: Ratio IC50. In kind it is toxicity. The method, boiled down:
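The selectivity index is IC50 in NCM460 normal colonic epithelial cells (RPMI-1640, 10% FBS) divided by IC50 in HCT116. Both were measured by 72 h CCK-8 viability at 2×10^3 cells/well with A450 read-out.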

Data set [2] has as its system HCT-116. Kind of data set: Inhibition of cell migration in human HCT-116 cells measured after 24 hrs by crystal violet staining based fluorescent inverted microscopic analysis. In kind it is functional. The note with it: dose 0.1-0.3 µM. Summed up: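 Uncoated Transwell inserts were seeded with HCT116 cells (1×10^4) in the upper chamber, with complete medium below. Treated 24 h at 37 °C, 5% CO2, with 0.1, 0.2 or 0.3 μM or 0.1% DMSO. Fixed with 4% paraformaldehyde, stained with 0.1% crystal violet, migrated cells imaged and counted. At least three replicates.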

In data set [3] the test system is HCT-116. Kind of data set: Inhibition of cell invasion in human HCT-116 cells measured after 48 hrs by crystal violet staining based fluorescent inverted microscopic analysis. In kind it is functional. The note with it: dose 0.1-0.3 µM. Summed up: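 Transwell inserts were coated with Matrigel (1:3 in serum-free medium). HCT116 cells (1×10^4) in serum-free medium went in the upper chamber, with complete medium as stimulus. Treated with 0.1, 0.2 or 0.3 μM or 0.1% DMSO for 48 h at 37 °C. Fixed in 4% paraformaldehyde, stained with 0.1% crystal violet, and imaged. Counts analysed by ImageJ. At least three replicates.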

Data set [4] deals with T1, Tubulin (Homo sapiens) (UniProt P68371+Q9H4B7+P0DPH7+P68366+Q13509+Q71U36+P04350+Q3ZCM7+P07437+P68363+Q9BQE3+Q6PEY2+Q13885+Q9BVA1+Q9BUF5). Put plainly: Disruption of microtubule network in human HCT-116 cells at 0.1 to 0.3 uM measured after 48 hrs by immunofluorescent staining based analysis. It is filed as cell-based. The note with it: dose 0.1-0.3 µM. Summed up: (§1)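 HCT116 cells (1×10^5/well suspension) settled on glass slides overnight at 37 °C, 5% CO2. Treated 48 h with 0.1, 0.2 or 0.3 μM, or 0.1% DMSO. Fixed in 4% paraformaldehyde, permeabilised with 0.5% Triton X-100, blocked. Anti-α-tubulin (1:4000) at 4 °C overnight, then Alexa488 anti-mouse IgG 1 h. DAPI mount, confocal imaging.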

For data set [5], the target named is T1, Tubulin (Homo sapiens). Kind of data set: Inhibition of tubulin polymerization in human HCT-116 cells measured after 48 hrs by immunofluorescent staining based analysis. It is filed as cell-based. The note with it: dose 0.1-0.3 µM. Summed up:
as §1

Data set [6] has as its system HCT-116. Kind of data set: Induction of cell cycle arrest in human HCT-116 cells assessed as accumulation of cells at G0/G1 phase at 0.1 uM measured after 24 hrs by PI/RNase staining based flow cytometry analysis (reference value: 32.88%). It is filed as functional.
Data set [7] has as its system HCT-116. Kind of data set: Induction of cell cycle arrest in human HCT-116 cells assessed as accumulation of cells at G0/G1 phase at 0.2 uM measured after 24 hrs by PI/RNase staining based flow cytometry analysis (reference value: 32.88%). It is filed as functional. (In general: Flow cytometry measures light scatter and fluorescence of single cells or particles in a stream.)

Data set [8] deals with HCT-116. Put plainly: Induction of cell cycle arrest in human HCT-116 cells assessed as accumulation of cells at G2/M phase at 0.2 uM measured after 24 hrs by PI/RNase staining based flow cytometry analysis (reference value: 28.83%). It is filed as functional.
For data set [9], the system named is HCT-116. Kind of data set: Induction of cell cycle arrest in human HCT-116 cells assessed as accumulation of cells at G0/G1 phase at 0.3 uM measured after 24 hrs by PI/RNase staining based flow cytometry analysis (reference value: 32.88%). In kind it is functional.
In data set [10] the test system is HCT-116. Kind of data set: Induction of cell cycle arrest in human HCT-116 cells assessed as accumulation of cells at G2/M phase at 0.3 uM measured after 24 hrs by PI/RNase staining based flow cytometry analysis (reference value: 28.83%). In kind it is functional.
For data set [11], the system named is HCT-116. Kind of data set: Induction of cell cycle arrest at G2/M phase in human HCT-116 cells assessed as reduction in Cdc-2 protein expression measured after 48 hrs by Western blot analysis. It is filed as functional, cell-based. The conditions noted are these: dose 0.1-0.3 µM. The method, boiled down: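 HCT116 cells given 0.1, 0.2 or 0.3 μM for 48 h, with 0.1% DMSO control. Lysates run on SDS-PAGE and blotted to PVDF. Probed with anti-Cdc2 and anti-Cyclin B1 (1:1000), β-actin as loading control, HRP secondary, and chemiluminescence. Band quantities expressed relative to control set to 1. Three independent experiments.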
For orientation: In western blotting, separated proteins are transferred to a membrane and probed.

Data set [12] has as its system HCT-116. Kind of data set: Induction of autophagy in human HCT-116 cells assessed as downregulation of p62 protein level measured after 24 hrs by Western blot analysis. The conditions noted are these: dose 0.1-0.3 µM. In kind it is functional, cell-based. Summed up: (§2)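 HCT116 cells exposed for 24 h to 0.1, 0.2 or 0.3 μM. Lysed on ice and protein measured by BCA. […] Milk-blocked, probed with anti-LC3A/B or anti-phospho-SQSTM1/p62 (1:1000) plus β-actin, then HRP anti-rabbit and chemiluminescence. Bands normalised to control set to 1. Three independent experiments.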

Data set [13] deals with HCT-116. Kind of data set: Induction of autophagy in human HCT-116 cells assessed as increase in LC3-II protein expression measured after 24 hrs by Western blot analysis. It is filed as functional, cell-based. The note with it: dose 0.1-0.3 µM. The method, boiled down: as §2
Data set [14] has as its system A549. Put plainly: Induction of cell cycle arrest in human A549 cells assessed as accumulation of cells at S phase at 0.1 uM measured after 24 hrs by PI/RNase staining based analysis (reference value: 24.95%). It is filed as functional.
Data set [15] concerns A549. Put plainly: Induction of cell cycle arrest in human A549 cells assessed as accumulation of cells at G2/M phase at 0.2 uM measured after 24 hrs by PI/RNase staining based analysis (reference value: 10.22%). It is filed as functional.
The test system of data set [16] is A549. Put plainly: Induction of cell cycle arrest in human A549 cells assessed as accumulation of cells at G0/G1 phase at 0.3 uM measured after 24 hrs by PI/RNase staining based analysis (reference value: 41.91%). In kind it is functional.
Data set [17] concerns A549. Kind of data set: Induction of apoptosis in human A549 cells assessed as late apoptotic cells at 0.2 uM measured after 24 hrs by Annexin V-APC/PI staining based flow cytometry analysis (reference value: 0.86%). In kind it is functional.
In data set [18] the test system is A549. Kind of data set: Induction of apoptosis in human A549 cells assessed as dead cells at 0.2 uM measured after 24 hrs by Annexin V-APC/PI staining based flow cytometry analysis (reference value: 0.50%). In kind it is functional.
Data set [19] concerns A549. Kind of data set: Induction of apoptosis in human A549 cells assessed as dead cells at 0.3 uM measured after 24 hrs by Annexin V-APC/PI staining based flow cytometry analysis (reference value: 0.50%). In kind it is functional.
The test system of data set [20] is HCT-116. Put plainly: Antitumor activity against human HCT-116 cells xenografted in female BALB/c nude mouse assessed as tumor growth inhibition at 20 mg/kg, ip administered every 2 days for 20 days by vernier caliper relative to control. The conditions noted are these: HCT-116, 480 h, time 20 day, read-out: TGI. It is filed as functional. Summed up:
(§3)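 HCT116 cells (5×10^7/0.2 mL/mouse) injected subcutaneously beside the right forelimb of 5-week-old female BALB/c nude mice. At 100 mm³ tumour volume, mice randomised by weight and tumour size into four groups of ten. Saline vehicle control ip. Dosing for 20 days, then euthanasia and tumour weighing. Caliper diameters used; volume = W²×L/2.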
(A xenograft is tissue or cells of one species grown in another, often human tumour cells in immunodeficient mice.)

For data set [21], the system named is HCT-116. Put plainly: Antitumor activity against human HCT-116 cells xenografted in female BALB/c nude mouse assessed as tumor growth inhibition at 40 mg/kg, ip administered every 2 days for 20 days by vernier caliper relative to control. It is filed as functional. The conditions noted are these: HCT-116, 480 h, time 20 day, read-out: TGI. The method, boiled down:
as §3

Active and inactive are the calls of the source. No cut-off for these calls is given here.

For the molecule `COc1ccc(/C=C(/C(=O)N2CCN(c3ccc(C)cc3)CC2)c2cc(OC)c(OC)c(OC)c2)cc1O`, in data set [1], the selectivity ratio was 4.8. Also, the inhibition result in the data set on HCT-116 [2], with HCT-116 [3] and on Tubulin (Homo sapiens) [5] was “Dose-Dependent Effect” in each case. The outcome on Tubulin (Homo sapiens) [4] was Active. In addition, the Activity in the data set on HCT-116 [6] was 34.26%; in the data set with HCT-116 [7] it was 34.17%; in the data set on HCT-116 [8] it was 44.67%; in the data set on HCT-116 [9] it was 5.43%; in the data set on HCT-116 [10], 88.26%; in the data set on HCT-116 [11], “Dose-Dependent Effect”. In addition, the Activity result is “Dose-Dependent Effect” in the data set on HCT-116 [12]; “Dose-Dependent Effect” in the data set with HCT-116 [13]; 24.95% in the data set with A549 [14]; 8.51% in the data set on A549 [15]; 87.18% in the data set with A549 [16]; 4.72% in the data set on A549 [17]. The results for the Activity in the data set on A549 [18] and with A549 [19] were 1.05% and 1.25%, respectively. Further, the inhibition in vivo at 20 mg/kg with HCT-116 [20] amounted to 1.48%. For the same molecule, in the data set on HCT-116 [21], the inhibition in vivo at 40 mg/kg is 12.7%.

Values taken from ChEMBL document CHEMBL5500387, “Design, synthesis of combretastatin A-4 piperazine derivatives as potential antitumor agents by inhibiting tubulin polymerization and inducing autophagy in HCT116 cells” (Eur J Med Chem, 2024).
